Results published in ChEMBL document CHEMBL2034906, “Inhibition of tumor cells interacting with stromal cells by xanthones isolated from a Costa Rican Penicillium sp” (J Nat Prod, 2012).

Tests used:
[1] = Cytotoxicity against human KMS34 cells after 48 hrs by luminometric analysis; assay type: functional, cell-based; conditions: KMS-34, 48 h
How it was run: (§1)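 Tumor cells were cultured without HS-5 stromal cells and treated with increasing compound concentrations for 48 h. Luciferin substrate was added, cultures were incubated 30 min, and bioluminescence was read on a luminometer. Signal was normalized to the non-treated control, with each condition in quadruplicate, and IC50 was calculated.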

RPMI-8226 [2] = assay: Cytotoxicity against human RPMI8226 cells after 48 hrs by luminometric analysis; assay type: functional, cell-based; conditions: RPMI-8226, 48 h; how it was run: as §1
[3] = Cytotoxicity against human 8226/DOX40 cells after 48 hrs by luminometric analysis; assay type: functional, cell-based; how it was run: as §1
[4] = Cytotoxicity against human OCILY17R cells after 48 hrs by luminometric analysis; assay type: functional, cell-based; how it was run: as §1
[5] = Cytotoxicity against human OCI-My5 cells after 48 hrs by luminometric analysis in presence of HS5 bone marrow stromal cells; assay type: functional, cell-based; conditions: OCI-My5, 48 h
How it was run: (§2)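 Tumor cells were co-cultured with HS-5 bone marrow stromal cells. For non-adherent tumors, stroma was seeded overnight, then tumor cells were overlaid and treated the next day. For adherent tumors, stroma and tumor cells were plated together overnight, then treated. Cells received increasing compound concentrations for 48 h. Luciferin was added for 30 min and bioluminescence read. Signal was normalized to the untreated control, in quadruplicate, and IC50 was calculated.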

[6] = Cytotoxicity against human KU-812F cells after 48 hrs by luminometric analysis in presence of HS5 bone marrow stromal cells; assay type: functional, cell-based; how it was run: as §2
PC-3 [7] = assay: Cytotoxicity against human PC3 cells after 48 hrs by luminometric analysis; assay type: functional, cell-based; conditions: PC-3, 48 h; how it was run: as §1
[8] = Cytotoxicity against human KU-812F cells after 48 hrs by luminometric analysis; assay type: functional, cell-based; how it was run: as §1
MDA-MB-231 [9] = assay: Cytotoxicity against human MDA-MB-231 cells after 48 hrs by luminometric analysis; assay type: functional, cell-based; conditions: MDA-MB-231, 48 h; how it was run: as §1
L-363 [10] = assay: Cytotoxicity against human L363 cells after 48 hrs by luminometric analysis in presence of HS5 bone marrow stromal cells; assay type: functional, cell-based; conditions: L-363, 48 h; how it was run: as §2
OPM-2 [11] = assay: Cytotoxicity against human OPM2 cells after 48 hrs by luminometric analysis; assay type: functional, cell-based; conditions: OPM-2, 48 h; how it was run: as §1
[12] = Cytotoxicity against human Farage cells after 48 hrs by luminometric analysis; assay type: functional, cell-based; how it was run: as §1
HT [13] = assay: Cytotoxicity against human HT cells after 48 hrs by luminometric analysis in presence of HS5 bone marrow stromal cells; assay type: functional, cell-based; how it was run: as §2
[14] = Cytotoxicity against human KMS34 cells after 48 hrs by luminometric analysis in presence of HS5 bone marrow stromal cells; assay type: functional, cell-based; conditions: KMS-34, 48 h; how it was run: as §2
NCI-H929 (Homo sapiens) [15] = assay: Cytotoxicity against human NCI-H929 cells after 48 hrs by luminometric analysis in presence of HS5 bone marrow stromal cells; conditions: NCI-H929, 48 h
HT [16] = assay: Cytotoxicity against human HT cells after 48 hrs by luminometric analysis; assay type: functional, cell-based; how it was run: as §1
[17] = Cytotoxicity against human OCI-My5 cells after 48 hrs by luminometric analysis; assay type: functional, cell-based; conditions: OCI-My5, 48 h; how it was run: as §1
[18] = Cytotoxicity against human OCILY17R cells after 48 hrs by luminometric analysis in presence of HS5 bone marrow stromal cells; assay type: functional, cell-based; how it was run: as §2
OPM-2 [19] = assay: Cytotoxicity against human OPM2 cells after 48 hrs by luminometric analysis in presence of HS5 bone marrow stromal cells; assay type: functional, cell-based; conditions: OPM-2, 48 h; how it was run: as §2
[20] = Cytotoxicity against human Farage cells after 48 hrs by luminometric analysis in presence of HS5 bone marrow stromal cells; assay type: functional, cell-based; how it was run: as §2
[21] = Cytotoxicity against human MM1S cells after 48 hrs by luminometric analysis; assay type: functional, cell-based; conditions: MM1.S; how it was run: as §1
[22] = Cytotoxicity against human 8226/DOX40 cells after 48 hrs by luminometric analysis in presence of HS5 bone marrow stromal cells; assay type: functional, cell-based; how it was run: as §2
RPMI-8226 [23] = assay: Cytotoxicity against human RPMI8226 cells after 48 hrs by luminometric analysis in presence of HS5 bone marrow stromal cells; assay type: functional, cell-based; conditions: RPMI-8226, 48 h; how it was run: as §2
NCI-H929 (Homo sapiens) [24] = assay: Cytotoxicity against human NCI-H929 cells after 48 hrs by luminometric analysis; conditions: NCI-H929, 48 h
MDA-MB-231 [25] = assay: Cytotoxicity against human MDA-MB-231 cells after 48 hrs by luminometric analysis in presence of HS5 bone marrow stromal cells; assay type: functional, cell-based; conditions: MDA-MB-231, 48 h; how it was run: as §2
[26] = Cytotoxicity against human MM1S cells after 48 hrs by luminometric analysis in presence of HS5 bone marrow stromal cells; assay type: functional, cell-based; conditions: MM1.S; how it was run: as §2
PC-3 [27] = assay: Cytotoxicity against human PC3 cells after 48 hrs by luminometric analysis in presence of HS5 bone marrow stromal cells; assay type: functional, cell-based; conditions: PC-3, 48 h; how it was run: as §2
L-363 [28] = assay: Cytotoxicity against human L363 cells after 48 hrs by luminometric analysis; assay type: functional, cell-based; conditions: L-363, 48 h; how it was run: as §1
[29] = Cytotoxicity against human THLE3 cells after 48 hrs by luminometric analysis; assay type: cell-based; conditions: THLE3, 48 h
[30] = Cytotoxicity against human SVGp12 cells after 48 hrs by luminometric analysis; assay type: cell-based; conditions: SVGp12, 48 h
[31] = Cytotoxicity against human HS5 cells after 48 hrs by luminometric analysis; assay type: cell-based; conditions: HS5, 48 h
[32] = Cytotoxicity against human HOBIT cells after 48 hrs by luminometric analysis; assay type: cell-based
RPMI-8226 [33] = assay: Ratio of IC50 for human RPMI8226 cells in absence of HS5 bone marrow stromal cells to IC50 for human RPMI8226 in presence of HS5 bone marrow stromal cells; assay type: functional

Structure (SMILES) | IC50 (RPMI-8226 [2]) | IC50 [3] | IC50 [6] | IC50 (PC-3 [7]) | IC50 [8] | IC50 (MDA-MB-231 [9]) | IC50 (OPM-2 [11]) | IC50 [12] | IC50 (HT [13]) | IC50 (NCI-H929 (Homo sapiens) [15]) | IC50 (HT [16]) | IC50 (OPM-2 [19]) | IC50 [20] | IC50 [21] | IC50 [22] | IC50 (RPMI-8226 [23]) | IC50 (NCI-H929 (Homo sapiens) [24]) | IC50 (MDA-MB-231 [25]) | IC50 [26] | IC50 (PC-3 [27]) | other results
CC(=O)OC[C@]12Oc3c(-c4ccc5c(c4O)C(=O)C4=C(O)C[C@@H](C)[C@@H](OC(C)=O)[C@@]4(CO)O5)ccc(O)c3C(=O)C1=C(O)C[C@@H](C)[C@H]2OC(C)=O (relative stereo) | 12.9 µM | 15 µM | 24.2 µM | 122 µM | 14.6 µM | 43.4 µM | 12.7 µM | 12.4 µM | 9.9 µM | 35.2 µM | 10.8 µM | 10.5 µM | 10.5 µM | 37.1 µM | 21.6 µM | 8.9 µM | 54.5 µM | 34.2 µM | 47.1 µM | 66.3 µM | IC50 [1]: 22.6 µM; IC50 [4]: 31.1 µM; IC50 [5]: 47.7 µM; IC50 (L-363 [10]): 79.4 µM; IC50 [14]: 55.6 µM; IC50 [17]: 18.8 µM; IC50 [18]: 47.4 µM; IC50 (L-363 [28]): 66 µM
CC(=O)O[C@@H]1[C@H](C)CC(O)=C2C(=O)c3c(ccc(-c4ccc5c(c4O)C(=O)C4=C(O)C[C@@H](C)[C@@H](OC(C)=O)[C@@]4(CO)O5)c3O)O[C@@]21CO [DICERANDROL A] |  | 22.8 µM | 46.6 µM | 100 µM | 24.6 µM | 43.3 µM |  | 15.6 µM |  | 22.9 µM |  |  | 14.8 µM | 28.9 µM | 36.9 µM |  | 42.5 µM | 38.4 µM | 33.3 µM | 71.7 µM | 
CC(=O)OC[C@]12Oc3ccc(-c4ccc5c(c4O)C(=O)C4=C(O)C[C@@H](C)[C@@H](OC(C)=O)[C@@]4(COC(C)=O)O5)c(O)c3C(=O)C1=C(O)C[C@@H](C)[C@H]2OC(C)=O [DICERANDROL C] | 4.8 µM | 10 µM | 14.3 µM | 121 µM | 7.1 µM | 18.1 µM | 4.8 µM | 3.5 µM | 4 µM | 5.4 µM | 2.1 µM | 7.5 µM | 3.3 µM | 14.7 µM | 13.9 µM | 2.8 µM | 10.8 µM | 13.3 µM | 20.8 µM | 45.2 µM | 
CC(=O)OC[C@]12Oc3ccc(-c4ccc5c(c4O)C(=O)C4=C(O)C[C@@H](C)[C@@H](OC(C)=O)[C@@]4(CO)O5)c(O)c3C(=O)C1=C(O)C[C@@H](C)[C@H]2OC(C)=O [DICERANDROL B] | 2.4 µM | 2.2 µM | 3.6 µM | 34 µM | 2.7 µM | 8.5 µM | 1.9 µM | 1.6 µM | 1.3 µM | 3.4 µM | 1.2 µM | 1.5 µM | 1.3 µM | 7.3 µM | 2.3 µM | 1.2 µM | 10.2 µM | 5.5 µM | 8 µM | 14.1 µM | IC50 [1]: 5.5 µM; IC50 [4]: 4.6 µM; IC50 [5]: 5.7 µM; IC50 [29]: 10 µM; IC50 [30]: 13.7 µM; IC50 [31]: 13 µM; IC50 [14]: 9.3 µM; IC50 [17]: 2.8 µM; IC50 [18]: 5.2 µM; IC50 [32]: 9.2 µM; IC50 (L-363 [28]): 16.7 µM; Ratio IC50 (RPMI-8226 [33]): 2
CC(=O)OC[C@]12Oc3cccc(O)c3C(=O)C1=C(O)C[C@@H](C)[C@H]2OC(C)=O (relative stereo) | 71.6 µM | 11.6 µM | 95.9 µM | 1380 µM | 44.9 µM | 164 µM | 42.8 µM | 200 µM | 34.9 µM | 94.8 µM | 100 µM | 44.8 µM | 38.7 µM | 168 µM | 24.2 µM | 34 µM | 188 µM | 118 µM | 186 µM | 216 µM | IC50 [1]: 153 µM; IC50 [4]: 1620 µM; IC50 [5]: 384 µM; IC50 (L-363 [10]): 199 µM; IC50 [14]: 199 µM; IC50 [17]: 158 µM; IC50 [18]: 293 µM; IC50 (L-363 [28]): 464 µM
